Source: PubChem
PolyA inh: blocks polyadenylation in yeast reporter cells. 0.02% of 300,000 active. S. cerevisiae SKY197-pL101 polyadenylation reporter, beta-gal luminescence; efflux-impaired pdr1/pdr3 knockout yeast; score 100 = 6 SD above DMSO. activity score, % at 12 µM;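 active = lowest replicate activity score at least 50, where 100 means six control SD above control mean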;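 note: yeast exposed to compound for 9 h at 30 °C; higher score means more reporter readthrough which indicates perturbed polyadenylation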
proCasp3 act: procaspase-3 (human) activation; recombinant procaspase-3 D3A, Ac-DEVD-pNA absorbance 405 nm; activation, % at 8.5 µM; 0.11% of 330,000 active;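 active = activation above the mean of all tested compounds plus 3 SD, cut at about 21% in these data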;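 note: 0% = DMSO alone and 100% = DMSO wells spiked with extra 5 µM PC-3 D3A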
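Assay system: Procaspase-3 D3A mutant, all three cleavage aspartates alanine. Buffer or medium: Zinc-free HEPES saline buffer with Triton X-100. Times: 1 h compound preincubation, 2 h substrate hydrolysis at 25 °C. Measured by: 405 nm absorbance of p-nitroaniline, reads at 0 and 120 min. Read-out basis: percent activation relative to control range. Replicates: singlicate.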
Neddyl block: cullin neddylation inhibition | calls only at 25 µM | TR-FRET cullin neddylation, biochemical | AID 651699 | P61081+Q13564 | 0.58% of 360,000 active; in the data active = inhibition above about 36%
Target sequence (P61081 whole entry, looked up): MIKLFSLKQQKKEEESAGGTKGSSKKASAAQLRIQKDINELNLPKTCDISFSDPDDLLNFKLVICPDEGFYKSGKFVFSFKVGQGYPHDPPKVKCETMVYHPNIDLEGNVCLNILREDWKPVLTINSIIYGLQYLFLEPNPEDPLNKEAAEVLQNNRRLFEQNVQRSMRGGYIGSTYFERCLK
Target sequence (Q13564 whole entry, looked up): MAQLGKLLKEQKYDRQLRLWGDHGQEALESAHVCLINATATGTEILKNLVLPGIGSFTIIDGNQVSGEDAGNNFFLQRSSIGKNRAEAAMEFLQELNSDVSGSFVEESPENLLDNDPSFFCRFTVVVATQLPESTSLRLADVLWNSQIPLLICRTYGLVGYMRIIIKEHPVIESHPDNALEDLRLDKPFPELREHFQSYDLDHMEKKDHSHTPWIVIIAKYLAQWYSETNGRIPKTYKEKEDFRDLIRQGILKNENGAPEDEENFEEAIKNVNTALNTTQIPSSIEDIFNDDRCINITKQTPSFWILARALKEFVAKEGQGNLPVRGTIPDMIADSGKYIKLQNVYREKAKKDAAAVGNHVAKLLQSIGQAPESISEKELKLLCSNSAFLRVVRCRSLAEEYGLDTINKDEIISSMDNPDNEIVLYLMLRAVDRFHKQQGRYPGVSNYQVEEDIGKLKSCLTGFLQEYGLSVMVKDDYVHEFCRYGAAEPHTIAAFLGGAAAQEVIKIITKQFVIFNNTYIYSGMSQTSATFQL
IMP-1 inhibitor: blocks Pseudomonas aeruginosa IMP-1 metallo-beta-lactamase | 0.45% of 290,000 active | purified IMP-1, nitrocefin hydrolysis, epi-absorbance fluorescence | inhibition, % at 5.6 µM | AID 1556;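 active = inhibition above the mean plus 3 SD of all compounds in the same screening run, cut at about 4.5% in these data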;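 note: 0% = IMP-1 with DMSO and 100% = DMSO wells lacking enzyme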
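System: Purified recombinant IMP-1 metallo-beta-lactamase enzyme | Measured by: Fluorescence quenching readout, ex 480/em 530 nm | Replication: Singlicate | Incubation: 15 min preincubation plus 25 min reaction at 25 °C | Evaluation: Percent inhibition from optical density relative to buffer-blank wells | Benchmarks: DMSO with and without IMP-1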
VIM-2 inh: inhibitors of Pseudomonas aeruginosa VIM-2 metallo-beta-lactamase | purified VIM-2, nitrocefin hydrolysis, epi-absorbance fluorescence | inhibition, % at 5.6 µM | 0.89% of 290,000 active;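 active = inhibition above the mean of all tested compounds plus 3 SD, cutoff set per screening run, cut at about 7.5% in these data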;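 note: red hydrolysis product quenches plate fluorescence so inhibitors raise well fluorescence; 0% = enzyme with DMSO and 100% = DMSO without enzyme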
proCasp7 act: counter-screen for procaspase-3 activators: activators of human procaspase-7; P55210; recombinant procaspase-7, Ac-DEVD-pNA absorbance 405 nm; D23A/D198A/D206A triple mutant, cannot self-cleave; scale: DMSO 0, 5 µM enzyme 100; activation, % at 8.5 µM; 0.093% of 330,000 active;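 active = percent activation above the screen-wide mean plus 3 SD, cut at about 25% in these data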
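buffer or medium = Zinc-free HEPES/NaCl buffer, pH 7.4 | material = Procaspase-7 triple mutant (PC-7 D3A) | input = 2 µM procaspase-7 mutant as dispensed | signal = Epi-absorbance of released pNA at 405 nm, two timepoints | timing = 1 h preincubation, 2 h reaction | replicates = singlicate compound testing | evaluation = % activation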
Neddyl conf: confirmation of human cullin neddylation inhibitors | TR-FRET cullin neddylation biochemical assay | 13% of 1,800 active | calls only at 25 µM | shares compounds with Neddyl block; in the data active = inhibition above about 40%;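 note: neddylation substrate is the cullin 1 ring ligase complex with SKP2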
Numbers without * were called inactive; i = inactive; nt = no result given; + = active, no number. Compounds with a hit are over-represented: about 1.7% of the library has one in this group of screens.

SMILES	PolyA inh	proCasp3 act	Neddyl block	IMP-1 inhibitor	VIM-2 inh	proCasp7 act	Neddyl conf
CC1(C)CC(NCCN2CCN(C3=CC(=C(C#N)C#N)CC(C)(C)C3)CC2)=CC(=C(C#N)C#N)C1	0	4	i	-1	-2	9	nt
C=CCNC(=O)C(C#N)c1nc2ccccc2nc1N1CCN(Cc2ccccc2)CC1 (stereo unspecified)	3	-4	+	-1	-2	-4	i
CCOc1cc(C2C(C#N)=C(N)OC3=C2C(=O)CC(C)(C)C3)cc([N+](=O)[O-])c1O (stereo unspecified)	-30	-7	i	-1	-5	-12	nt
COc1cccc(CC(=O)n2nc(N)c3cc4ccc(OC)cc4nc32)c1	8	9	+	-3	-1	5	i
COCCn1nnnc1C(c1cc2cc(OC)c(OC)cc2[nH]c1=O)N1CCN(c2ccc(O)cc2)CC1 (stereo unspecified)	2	-12	+	-1	0	-16	i
COc1ccccc1OCC(=O)/C=C1/N(C)c2ccccc2C1(C)C	-21	2	+	-3	-1	0	i
Oc1ccccc1N1CCN(Cc2ncc(-c3ccccc3)o2)CC1	0	1	i	-1	-3	9	nt
COc1ccc(N2CCN(Cc3nc4c(c(=O)[nH]c(=O)n4C)n3CCCc3ccccc3)CC2)cc1	7	0	i	-3	-2	7	nt
Cc1ccc(-c2nnc(SCC(=O)OC(C)C)n2N)cc1	-4	1	i	-2	0	-2	nt
CNC(=O)COC(=O)c1ccc(-c2nc3ccccc3s2)s1	-11	11	+	-5	-3	1	i
O=C(O)Cn1nc2c3c(cccc3c1=O)-c1ccccc1-2	-7	-2	+	-4	7.8*	-1	i
CC(=O)N1CCN(c2nc(CC(C)C)c3c(c2C#N)CCC3)CC1	7	-3	nt	-3	-3	-4	nt
N#C/C(=C/c1ccco1)C(N)=S	-5	-20	+	2	1	-28	i
COc1ccc(-c2nc(C(=O)NCCCN3CCOCC3)cc3c2[nH]c2ccccc23)cc1OC	-7	2	nt	-2	12*	-2	nt
COc1ccc(CCN(C)C(=O)CN2C(=O)NC3(CCCCC3C)C2=O)cc1OC (stereo unspecified)	8	1	+	nt	nt	5	i
C=CCOc1ccc(Br)cc1/C=C1\NC(=S)N(C(C)=O)C1=O	-9	-6	i	-2	-3	-7	nt
COc1cc(/C=N/Nc2nc3ccccc3[nH]2)cc(Br)c1OCC(=O)N(C)C	13	2	+	-4	-3	9	+
CCc1ccc2c(CC(=O)Nc3nnc(C4CC4)s3)coc2c1	-19	2	i	61*	-3	5	nt
COc1cc(/C=C/C(=O)OCC(=O)Nc2ccc(C)c(S(=O)(=O)N3CCCCC3)c2)ccc1O	12	5	i	-1	-1	9	nt
COC(=O)c1[nH]c2ccc(C)cc2c1NC(=O)CCN1CCN(Cc2ccc3c(c2)OCO3)CC1	9	1	+	-4	-3	-7	i
CC1OC(OC2C(Oc3c(-c4ccc(O)cc4)oc4cc(O)cc(O)c4c3=O)OC(COC3O[C@@H](C)[C@H](O)[C@@H](O)C3O)C(O)C2O)C(O)C(O)C1O (stereo partly specified)	5	-4	i	nt	nt	-2	nt
COc1cc(/C=C2\SC(=S)N(NC(=O)c3ccncc3)C2=O)ccc1O	92*	7	i	-8	-6	-11	nt
COC(=O)C1=CN(c2cc(C)cc(C)c2)C=C(C(=O)OC)C1c1ccc(OC)c(O)c1	-6	-2	+	-3	-5	5	+
O=Cc1cnc(N2CCCCC2)s1	2	6	i	0	0	4	nt
CSc1nc(SCCO)c2sc3nc(-c4ccco4)c4c(c3c2n1)CC(C)(C)OC4	9	nt	i	4	3	nt	nt
SMILES	PolyA inh	proCasp3 act	Neddyl block	IMP-1 inhibitor	VIM-2 inh	proCasp7 act	Neddyl conf
COc1ccc(Cc2nnc(NC(=O)C3CCCO3)s2)cc1 (stereo unspecified)	-2	6	i	0	-2	10	nt
S=c1[nH]nc(-c2cc(-c3ccccc3)n[nH]2)n1/N=C/C(Br)=C/c1ccccc1	21	-21	+	-3	-2	-5	nt
CCc1cccc(C)c1NC(=O)c1cccc(N(C)C)c1	-9	-21	i	-4	-2	-5	nt
COc1cc(/C=N/NC(=O)c2ccc(CSc3nc4ccccc4[nH]3)cc2)cc(OC)c1OC	13	10	+	-1	0	3	+
O=C(NN=Cc1ccc2c(c1)OCO2)NN=Cc1ccc2c(c1)OCO2	nt	nt	i	nt	nt	nt	nt
CCCCC[n+]1ccn(-c2nc3ccccc3nc2[N-]S(=O)(=O)c2ccc(C)cc2)c1	10	1	+	-3	0	-2	i
CCN(CC)C(=O)c1sc2nc(-c3ccncc3)[nH]c(=O)c2c1C	3	0	+	2	2	18	+
COc1cccc(Nc2nc(-c3sc(NC(=O)CC(C)C)nc3C)cs2)c1	0	0	i	5.9*	-4	-9	nt
COc1ccc(C(=O)NCCCn2ccnc2)cc1	5	2	i	-2	-1	7	nt
COc1ccc(/C=N/NC(=O)c2cccs2)c2ccccc12	-9	-1	+	nt	nt	5	i
COC(=O)c1cc(OC)c(OC)cc1NC(=O)c1ccc(C)o1	-29	3	i	-3	9.2*	9	nt
CCc1c(C)c(C#N)c2nc3ccccc3n2c1NCCCN(C)C	nt	nt	i	nt	nt	nt	nt
COc1ccc(Cl)cc1-c1n[nH]c(=S)n1C1CCCCC1	-23	-7	i	-4	-3	-16	nt
Cc1nnc(N2C(=O)C(=O)/C(=C(/O)c3ccc4c(c3)OCCO4)C2c2ccc([N+](=O)[O-])cc2)s1 (stereo unspecified)	-21	-7	i	-3	-1	-17	nt
O=S(=O)(c1cccs1)N1CN(Cc2ccccc2)c2nc3ccccc3nc21	20	-2	+	-2	-1	1	i
CN(c1ccc(F)cc1)S(=O)(=O)c1ccc(Cl)c(C(=O)OCC(=O)NC2CC2)c1	nt	11	i	nt	nt	11	nt
CC(C)(C)C(=O)NC(=S)Nc1ccccc1C(=O)NC1CCCCC1	0	-3	i	1	-2	-9	nt
COc1cccc(-c2nn3c(-c4ccco4)nnc3s2)c1	-12	-5	i	nt	nt	12	nt
N=C1/C(=C/c2coc3ccccc3c2=O)C(=O)N=C2SC(c3ccco3)=NN12	4	-5	i	6.8*	-1	-6	nt
COc1cccc(N2CCN(C(=O)c3cccn4c(=O)c5c(C)c(C)sc5nc34)CC2)c1	-9	2	+	-2	-3	-4	nt
